Converted amounts (≈) assume the structure as drawn.
Experiments:
[1] = target: T1, Phosphatidylinositol 4,5-bisphosphate 3-kinase catalytic subunit delta isoform (Homo sapiens, UniProt O00329); test: Inhibition of PI3Kdelta in human JeKo1 B cells assessed as decrease in AKT phosphorylation at Ser473 measured after 1 hr; assay type: cell-based
T1 sequence (O00329 whole entry): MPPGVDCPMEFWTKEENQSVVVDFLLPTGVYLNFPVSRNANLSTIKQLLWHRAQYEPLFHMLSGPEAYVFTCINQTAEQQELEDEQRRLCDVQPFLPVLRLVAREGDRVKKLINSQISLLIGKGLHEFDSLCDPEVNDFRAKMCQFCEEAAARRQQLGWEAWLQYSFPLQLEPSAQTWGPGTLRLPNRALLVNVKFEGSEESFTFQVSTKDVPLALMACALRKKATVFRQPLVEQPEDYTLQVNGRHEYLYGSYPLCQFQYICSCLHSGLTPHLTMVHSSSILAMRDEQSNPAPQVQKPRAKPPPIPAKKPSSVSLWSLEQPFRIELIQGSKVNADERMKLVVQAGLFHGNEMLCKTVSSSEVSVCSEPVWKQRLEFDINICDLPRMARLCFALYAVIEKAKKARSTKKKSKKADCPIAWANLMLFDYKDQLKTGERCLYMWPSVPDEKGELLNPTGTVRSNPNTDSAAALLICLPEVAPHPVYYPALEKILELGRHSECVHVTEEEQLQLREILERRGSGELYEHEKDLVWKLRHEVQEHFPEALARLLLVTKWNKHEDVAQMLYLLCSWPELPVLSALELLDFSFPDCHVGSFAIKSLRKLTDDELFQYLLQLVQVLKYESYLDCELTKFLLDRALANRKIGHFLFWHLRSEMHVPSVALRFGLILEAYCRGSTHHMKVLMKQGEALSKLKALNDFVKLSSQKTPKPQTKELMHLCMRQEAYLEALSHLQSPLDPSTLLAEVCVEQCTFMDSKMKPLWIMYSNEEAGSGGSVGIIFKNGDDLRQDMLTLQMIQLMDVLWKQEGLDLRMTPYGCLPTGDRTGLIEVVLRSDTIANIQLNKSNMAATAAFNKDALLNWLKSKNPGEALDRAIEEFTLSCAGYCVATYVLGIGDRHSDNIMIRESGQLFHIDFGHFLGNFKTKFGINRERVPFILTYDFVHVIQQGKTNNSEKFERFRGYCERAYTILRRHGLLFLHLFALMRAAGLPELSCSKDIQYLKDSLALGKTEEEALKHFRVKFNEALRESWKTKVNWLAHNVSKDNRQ

[2] = target: Phosphatidylinositol 4,5-bisphosphate 3-kinase catalytic subunit alpha isoform (Homo sapiens, UniProt P42336); test: Inhibition of recombinant human PI3Kalpha using PIP2 as substrate preincubated for 20 mins followed by substrate addition measured after 80 mins in presence of ATP by Kinase Glo luminescence assay
Sequence of Phosphatidylinositol 4,5-bisphosphate 3-kinase catalytic subunit alpha isoform (Homo sapiens, UniProt P42336) (P42336 whole entry, the tested form may be a part, canonical isoform): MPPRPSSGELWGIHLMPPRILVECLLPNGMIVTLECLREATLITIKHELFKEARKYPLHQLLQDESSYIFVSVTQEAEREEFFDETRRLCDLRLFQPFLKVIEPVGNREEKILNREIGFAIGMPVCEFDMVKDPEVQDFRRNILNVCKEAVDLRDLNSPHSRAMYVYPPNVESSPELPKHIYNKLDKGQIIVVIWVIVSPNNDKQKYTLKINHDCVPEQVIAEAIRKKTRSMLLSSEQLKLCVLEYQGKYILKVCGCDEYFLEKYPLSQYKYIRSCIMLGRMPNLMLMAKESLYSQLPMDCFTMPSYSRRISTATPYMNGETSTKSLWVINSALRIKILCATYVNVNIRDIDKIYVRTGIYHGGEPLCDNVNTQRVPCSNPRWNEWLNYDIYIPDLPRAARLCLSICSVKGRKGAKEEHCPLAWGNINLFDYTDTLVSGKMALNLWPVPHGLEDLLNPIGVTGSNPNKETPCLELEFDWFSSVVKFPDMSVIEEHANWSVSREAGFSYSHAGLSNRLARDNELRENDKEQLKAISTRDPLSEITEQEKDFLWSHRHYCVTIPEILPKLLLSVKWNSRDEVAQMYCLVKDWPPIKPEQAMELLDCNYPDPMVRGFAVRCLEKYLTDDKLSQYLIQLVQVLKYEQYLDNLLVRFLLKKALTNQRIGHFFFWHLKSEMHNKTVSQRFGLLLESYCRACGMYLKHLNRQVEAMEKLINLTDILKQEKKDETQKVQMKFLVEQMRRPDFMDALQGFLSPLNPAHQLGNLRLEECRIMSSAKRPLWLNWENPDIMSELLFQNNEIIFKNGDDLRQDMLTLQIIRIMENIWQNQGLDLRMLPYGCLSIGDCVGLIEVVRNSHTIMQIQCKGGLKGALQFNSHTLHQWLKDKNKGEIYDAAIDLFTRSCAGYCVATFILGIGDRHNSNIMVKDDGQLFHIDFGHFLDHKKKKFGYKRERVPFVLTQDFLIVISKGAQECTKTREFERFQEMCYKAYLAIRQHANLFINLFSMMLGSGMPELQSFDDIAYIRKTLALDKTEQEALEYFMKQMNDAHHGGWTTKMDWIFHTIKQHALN

[3] = target: Diacylglycerol kinase beta (Homo sapiens, UniProt Q9Y6T7); test: Inhibition of human DGKbeta (1 to 804 residues) by ADP Glo HTS assay
Procedure, shortened: (§1)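 Lipid kinase selectivity assessed in a 15-kinase panel (Dundee University lipid kinase panel), IC50 determined.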

[4] = Oral bioavailability in mouse blood at 30 umol/kg; assay type: ADME, organism-based
[5] = target: T2, Phosphatidylinositol 4,5-bisphosphate 3-kinase catalytic subunit beta isoform (Homo sapiens, UniProt P42338); test: Inhibition of PI3Kbeta in PTEN-deficient human MDA-MB-468 cells assessed as decrease in AKT phosphorylation at Ser473 measured after 2 hrs
T2 sequence (P42338 whole entry, canonical isoform): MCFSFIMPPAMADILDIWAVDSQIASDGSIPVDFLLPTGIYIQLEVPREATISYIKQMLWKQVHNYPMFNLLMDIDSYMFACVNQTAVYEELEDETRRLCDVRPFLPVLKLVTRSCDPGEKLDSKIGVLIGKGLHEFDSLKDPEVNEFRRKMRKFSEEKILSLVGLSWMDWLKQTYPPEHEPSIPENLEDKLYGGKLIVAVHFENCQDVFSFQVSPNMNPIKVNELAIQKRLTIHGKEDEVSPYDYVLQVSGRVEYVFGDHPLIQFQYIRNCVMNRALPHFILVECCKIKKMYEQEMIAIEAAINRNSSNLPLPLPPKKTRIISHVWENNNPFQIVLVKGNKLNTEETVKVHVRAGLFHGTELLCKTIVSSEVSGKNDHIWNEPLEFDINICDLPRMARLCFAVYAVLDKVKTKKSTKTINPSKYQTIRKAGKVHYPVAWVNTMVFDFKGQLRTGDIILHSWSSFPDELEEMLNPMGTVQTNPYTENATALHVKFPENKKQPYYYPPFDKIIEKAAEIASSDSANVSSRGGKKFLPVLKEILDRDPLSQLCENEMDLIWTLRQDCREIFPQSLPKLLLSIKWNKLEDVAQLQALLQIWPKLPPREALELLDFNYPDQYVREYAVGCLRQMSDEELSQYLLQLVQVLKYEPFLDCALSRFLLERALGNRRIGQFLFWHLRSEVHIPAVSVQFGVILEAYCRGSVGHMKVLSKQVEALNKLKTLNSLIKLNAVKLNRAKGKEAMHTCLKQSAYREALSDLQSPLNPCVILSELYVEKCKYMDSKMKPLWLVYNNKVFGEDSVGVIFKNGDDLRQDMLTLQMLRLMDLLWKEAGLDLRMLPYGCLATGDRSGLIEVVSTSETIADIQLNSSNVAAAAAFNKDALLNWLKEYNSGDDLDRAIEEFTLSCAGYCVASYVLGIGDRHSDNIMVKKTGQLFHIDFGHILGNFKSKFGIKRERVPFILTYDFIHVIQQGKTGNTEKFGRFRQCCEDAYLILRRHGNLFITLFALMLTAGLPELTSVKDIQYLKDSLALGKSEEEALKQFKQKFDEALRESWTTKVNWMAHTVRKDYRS

[6] = Clearance in mouse blood at 5 umol/kg, iv or 30 umol/kg, po; assay type: ADME, organism-based
[7] = Fraction unbound in human plasma; assay type: ADME, cell-free
Procedure, shortened: (§2)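 Plasma protein binding in mouse, dog or human plasma, reported as fraction unbound (%).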

[8] = Clearance in dog blood at 4 umol/kg, iv or 10 umol/kg, po; assay type: ADME, organism-based, Canis lupus familiaris
[9] = Volume of distribution at steady state in dog blood at 4 umol/kg, iv or 10 umol/kg, po; assay type: ADME, organism-based, Canis lupus familiaris; settings: read-out: Vdss
[10] = Intrinsic clearance in mouse hepatocytes assessed per million cells; assay type: ADME, cell-based, Hepatocyte; settings: read-out: CLH
Procedure, shortened: (§3)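 Intrinsic clearance measured in mouse or dog hepatocytes, expressed as CL_int in […].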

[11] = Lipophilicity, log D of the compound at pH 7.4; settings: buffer
[12] = target: Phosphatidylinositol 4,5-bisphosphate 3-kinase catalytic subunit alpha isoform (Homo sapiens, UniProt P42336, E545K); test: Inhibition of human PI3Kalpha (2 to 1068 residues)/p85 (1 to 724 residues) E545K mutant by ADP Glo HTS assay; procedure, shortened: as §1
[13] = target: Diacylglycerol kinase gamma (Homo sapiens, UniProt P49619); test: Inhibition of human DGKgamma (1 to 752 residues) by ADP Glo HTS assay; procedure, shortened: as §1
Cytochrome P450 2C19 = Cytochrome P450 2C19 (Homo sapiens, UniProt P33261); test: Inhibition of CYP2C19 (unknown origin); assay type: ADME
Sequence of Cytochrome P450 2C19 (P33261 whole entry, the tested form may be a part): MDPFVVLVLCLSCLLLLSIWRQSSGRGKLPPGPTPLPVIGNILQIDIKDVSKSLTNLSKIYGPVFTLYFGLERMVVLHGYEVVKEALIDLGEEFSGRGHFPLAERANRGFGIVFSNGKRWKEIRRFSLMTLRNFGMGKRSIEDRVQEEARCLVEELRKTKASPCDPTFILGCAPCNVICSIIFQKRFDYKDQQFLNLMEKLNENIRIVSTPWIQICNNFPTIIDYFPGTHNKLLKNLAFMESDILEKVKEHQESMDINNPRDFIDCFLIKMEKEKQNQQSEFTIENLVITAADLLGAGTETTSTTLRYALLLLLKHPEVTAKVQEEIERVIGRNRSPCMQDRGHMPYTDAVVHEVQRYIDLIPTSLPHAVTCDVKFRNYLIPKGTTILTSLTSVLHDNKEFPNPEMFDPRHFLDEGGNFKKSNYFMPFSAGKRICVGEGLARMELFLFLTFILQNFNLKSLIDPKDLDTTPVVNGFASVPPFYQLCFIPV

[14] = target: MAP kinase-interacting serine/threonine-protein kinase 1 (Homo sapiens) (UniProt Q9BUB5); test: Inhibition of human MNK1 (2 to 424 residues) at 1 uM after 5 mins in presence of [33P]ATP by filter binding assay relative to control
Sequence of MAP kinase-interacting serine/threonine-protein kinase 1 (Homo sapiens) (Q9BUB5 whole entry, looked up, the tested form may be a part, canonical isoform): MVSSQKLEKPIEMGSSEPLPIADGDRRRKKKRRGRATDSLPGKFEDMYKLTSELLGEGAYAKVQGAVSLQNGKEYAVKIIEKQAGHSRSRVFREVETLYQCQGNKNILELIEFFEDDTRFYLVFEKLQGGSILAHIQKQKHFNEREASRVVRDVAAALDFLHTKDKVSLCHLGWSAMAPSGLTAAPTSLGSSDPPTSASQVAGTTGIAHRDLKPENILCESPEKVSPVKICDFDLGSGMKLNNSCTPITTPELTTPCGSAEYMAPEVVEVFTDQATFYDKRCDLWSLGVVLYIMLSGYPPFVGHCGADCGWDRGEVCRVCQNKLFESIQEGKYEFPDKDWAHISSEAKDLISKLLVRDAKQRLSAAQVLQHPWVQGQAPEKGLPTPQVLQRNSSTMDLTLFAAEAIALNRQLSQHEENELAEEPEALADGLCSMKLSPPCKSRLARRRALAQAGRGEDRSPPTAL

[15] = target: T2, Phosphatidylinositol 4,5-bisphosphate 3-kinase catalytic subunit beta isoform; test: Inhibition of recombinant human PI3Kbeta using PIP2 as substrate preincubated for 20 mins followed by substrate addition measured after 80 mins in presence of ATP by Kinase Glo luminescence assay
Sphingosine kinase 1 = Sphingosine kinase 1 (Homo sapiens, UniProt Q9NYA1); test: Inhibition of human SphK1 (1 to 384 residues) by […] HTS assay; procedure, shortened: as §1
Sequence of Sphingosine kinase 1 (Q9NYA1 whole entry, the tested form may be a part): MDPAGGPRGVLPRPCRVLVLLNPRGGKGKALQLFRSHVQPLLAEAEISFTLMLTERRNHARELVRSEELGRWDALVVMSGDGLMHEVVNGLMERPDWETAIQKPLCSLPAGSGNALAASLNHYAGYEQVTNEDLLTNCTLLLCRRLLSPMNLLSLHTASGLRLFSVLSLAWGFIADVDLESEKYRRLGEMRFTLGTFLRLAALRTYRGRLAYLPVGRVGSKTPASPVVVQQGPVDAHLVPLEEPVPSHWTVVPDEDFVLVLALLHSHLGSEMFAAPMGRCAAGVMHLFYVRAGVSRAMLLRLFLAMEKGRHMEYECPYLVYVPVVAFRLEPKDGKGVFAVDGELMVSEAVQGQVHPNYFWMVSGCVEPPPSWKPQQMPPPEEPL

[16] = Aqueous solubility of the compound in FASSIF; assay type: physicochemical
Procedure, shortened: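 Solubility from crystalline solid in Fasted Simulated Intestinal Fluid (FASSIF), µg/mL.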

[17] = Fraction unbound in mouse plasma; assay type: ADME, cell-free; procedure, shortened: as §2
[18] = target: Choline/ethanolamine kinase (Homo sapiens, UniProt Q9Y259); test: Inhibition of human CHKbeta (1 to 395 residues) by ADP Glo HTS assay; procedure, shortened: as §1
Sequence of Choline/ethanolamine kinase (Q9Y259 whole entry, the tested form may be a part): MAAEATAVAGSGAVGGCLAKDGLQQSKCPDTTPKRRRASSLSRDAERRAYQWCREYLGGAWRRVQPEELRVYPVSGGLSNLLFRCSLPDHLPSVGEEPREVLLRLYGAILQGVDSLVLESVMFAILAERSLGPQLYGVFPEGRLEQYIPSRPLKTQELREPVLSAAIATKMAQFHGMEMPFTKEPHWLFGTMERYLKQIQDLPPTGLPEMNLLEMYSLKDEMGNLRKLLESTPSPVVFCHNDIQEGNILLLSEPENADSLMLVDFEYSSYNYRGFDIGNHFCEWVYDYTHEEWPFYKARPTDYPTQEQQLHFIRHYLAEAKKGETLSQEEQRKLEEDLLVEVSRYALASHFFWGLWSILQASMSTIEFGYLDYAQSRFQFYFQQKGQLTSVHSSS

[19] = Intrinsic clearance in dog hepatocytes assessed per million cells; assay type: ADME, cell-based, Canis lupus familiaris, Hepatocyte; settings: read-out: CLH; procedure, shortened: as §3
[20] = target: Diacylglycerol kinase zeta (Homo sapiens, UniProt Q13574); test: Inhibition of human DGKzeta (1 to 929 residues) by ADP Glo HTS assay; procedure, shortened: as §1
[21] = Apparent permeability across apical to basolateral side in human Caco2 cells; settings: Caco-2
[22] = target: Voltage-gated inwardly rectifying potassium channel KCNH2 (Homo sapiens, UniProt Q12809); test: Inhibition of human ERG
Sequence of Voltage-gated inwardly rectifying potassium channel KCNH2 (Q12809 whole entry, the tested form may be a part): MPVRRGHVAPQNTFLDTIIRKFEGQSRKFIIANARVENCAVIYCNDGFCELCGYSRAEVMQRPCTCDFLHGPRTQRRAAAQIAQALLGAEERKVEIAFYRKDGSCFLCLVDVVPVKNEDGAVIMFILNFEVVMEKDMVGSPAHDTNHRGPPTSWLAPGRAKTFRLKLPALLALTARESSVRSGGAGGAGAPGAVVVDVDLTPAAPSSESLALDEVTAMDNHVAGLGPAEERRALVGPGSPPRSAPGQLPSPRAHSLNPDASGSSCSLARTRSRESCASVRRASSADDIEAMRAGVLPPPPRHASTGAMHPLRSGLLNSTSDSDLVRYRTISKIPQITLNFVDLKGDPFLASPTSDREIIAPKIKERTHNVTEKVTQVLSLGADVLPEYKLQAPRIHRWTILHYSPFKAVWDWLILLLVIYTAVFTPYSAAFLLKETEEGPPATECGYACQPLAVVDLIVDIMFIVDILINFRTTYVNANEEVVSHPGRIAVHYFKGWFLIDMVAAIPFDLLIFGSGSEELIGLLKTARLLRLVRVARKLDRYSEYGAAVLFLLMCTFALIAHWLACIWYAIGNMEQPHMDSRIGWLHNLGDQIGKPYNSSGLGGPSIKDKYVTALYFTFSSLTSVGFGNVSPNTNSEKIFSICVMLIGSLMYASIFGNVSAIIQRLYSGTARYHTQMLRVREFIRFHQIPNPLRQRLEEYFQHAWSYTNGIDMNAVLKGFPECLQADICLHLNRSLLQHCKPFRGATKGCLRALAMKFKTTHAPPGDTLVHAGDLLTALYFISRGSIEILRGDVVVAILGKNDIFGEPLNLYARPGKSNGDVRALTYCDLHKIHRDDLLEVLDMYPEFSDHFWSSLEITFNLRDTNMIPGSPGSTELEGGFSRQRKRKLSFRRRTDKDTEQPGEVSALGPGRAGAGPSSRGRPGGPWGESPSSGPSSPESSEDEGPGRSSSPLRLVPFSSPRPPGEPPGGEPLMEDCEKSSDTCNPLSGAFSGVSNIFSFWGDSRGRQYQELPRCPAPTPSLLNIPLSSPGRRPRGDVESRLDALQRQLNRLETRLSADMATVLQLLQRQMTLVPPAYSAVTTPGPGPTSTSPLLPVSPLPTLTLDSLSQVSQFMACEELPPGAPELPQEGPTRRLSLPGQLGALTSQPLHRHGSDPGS

Choline kinase alpha = Choline kinase alpha (Homo sapiens, UniProt P35790); test: Inhibition of human CHKalpha (1 to 457 residues) by ADP Glo HTS assay; procedure, shortened: as §1
[23] = target: Serine/threonine-protein kinase mTOR (Homo sapiens, UniProt P42345); test: Inhibition of mTOR (unknown origin)
[24] = Fraction unbound in dog plasma; assay type: ADME, cell-free, Canis lupus familiaris; procedure, shortened: as §2
[25] = target: Phosphatidylinositol 5-phosphate 4-kinase type-2 alpha (Homo sapiens, UniProt P48426); test: Inhibition of human PIP5K2alpha (1 to 406 residues) by ADP Glo HTS assay; procedure, shortened: as §1
Cytochrome P450 1A2 = Cytochrome P450 1A2 (Homo sapiens, UniProt P05177); test: Inhibition of CYP1A2 (unknown origin); assay type: ADME

IC50 [1]: 0.014 µM
IC50 [2]: 0.013 µM
IC50 [3]: > 50 µM
bioavailability [4]: 26%
IC50 [5]: 0.0011 µM
clearance [6]: 3.6 L/h/kg
fraction unbound [7]: 0.17
clearance [8]: 1.38 L/h/kg
Vd [9]: 1.2 L/kg
hepatocyte CLint [10]: 68 µL/min/1e6 cells
logD [11]: 2.5
IC50 [12]: > 50 µM
IC50 [13]: > 50 µM
IC50 (Cytochrome P450 2C19): > 30 µM
inhibition [14]: 36%
IC50 [15]: 0.0071 µM
IC50 (Sphingosine kinase 1): 29 µM
solubility [16]: 0.43 mg/mL (≈ 818 µM)
fraction unbound [17]: 0.19
IC50 [18]: > 50 µM
hepatocyte CLint [19]: 23 µL/min/1e6 cells
IC50 [20]: > 50 µM
Papp A→B [21]: 180 nm/s
IC50 (Choline kinase alpha): > 50 µM
IC50 [23]: 42 µM
fraction unbound [24]: 0.28
IC50 [25]: > 50 µM
IC50 (Cytochrome P450 1A2): > 30 µM
Compound: O=C(c1cc([C@H]2CCCN2c2cc(F)cc(F)c2)c2oc(N3CCOCC3)cc(=O)c2c1)N1CCOCC1
IC50 [22]: 45 µM
